SMILES strings stand for the structures.

The results in this text go back to ChEMBL document CHEMBL1811801, “Structural modifications of quinolone-3-carboxylic acids with anti-HIV activity” (Bioorg Med Chem, 2011).

A short description of data set [1]: Cytotoxicity against human C8166 cells by MTT assay. Type of data set: cell-based. An outline of the steps: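 Uninfected C8166 cells exposed to compound; viability read by MTT assay. CC50 is the concentration lowering normal uninfected cell viability by 50%. Values are means of at least two separate experiments.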
Data set [2] is described as follows: Selectivity index, ratio of CC50 for human C8166 cells to EC50 for HIV1 LAI 3B. It is filed as toxicity, cell-based. Particulars: read-out: Ratio CC50/EC50.
In data set [3] the test system is Human immunodeficiency virus 1. Nature of the data set: Antiviral activity against HIV1 LAI 3B infected in human C8166 cells assessed as protection against virus-induced cytopathic effect by MTT assay. Conditions: Human immunodeficiency virus 1, LAI 3B. It is filed as functional, organism-based. An outline of the steps:
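C8166 cells infected with wild-type HIV-1 (LAI strain IIIB); protection from viral cytopathogenicity read by MTT assay. EC50 is the concentration protecting cells against virus-induced cytopathogenicity by 50%. Values are means of at least two separate experiments.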

`CCCCCn1cc(C(=O)O)c(=O)c2c(O)c(Cc3cccc(Cl)c3F)ccc21`: the midpoint of cytotoxicity in data set [1], the CC50, lay at 39.9 µM. Besides, in data set [2], the selectivity ratio amounted to 1.7. Besides, in data set [3], the concentration for a half-maximal effect (EC50) is 23.5 µM.

On to `CCCn1cc(C(=O)O)c(=O)c2c(O)c(Cc3cccc(Cl)c3F)ccc21`, for which, in data set [1], half-maximal cytotoxicity (CC50) was put at 24.2 µM. Moreover, in data set [2], the selectivity ratio came out at 8.66. In addition, the EC50 in data set [3] was determined as 2.79 µM.

As for `CCCCn1cc(C(=O)O)c(=O)c2c(O)c(Cc3cccc(Cl)c3F)ccc21`, in data set [1], the CC50 was 19.9 µM. Further, the selectivity ratio in data set [2] came to 2.47. In addition, in data set [3], the EC50 came out at 8.09 µM.

In data set [1], `CC(C)n1cc(C(=O)O)c(=O)c2c(O)c(Cc3cccc(Cl)c3F)ccc21` came in with a 50% cytotoxic concentration (CC50) of 26.5 µM. Also, the selectivity ratio in data set [2] came out at 5.97. For the same compound, the 50% effective concentration (EC50) in data set [3] is 4.44 µM.

As to `CC(C)Cn1cc(C(=O)O)c(=O)c2c(O)c(Cc3cccc(Cl)c3F)ccc21`, the 50% cytotoxic concentration (CC50) in data set [1] stood at 19.5 µM. Further, in data set [2], the selectivity ratio came out at 5.63. The EC50 in data set [3] was found to be 3.47 µM.

In data set [1], `CCC(C)n1cc(C(=O)O)c(=O)c2c(O)c(Cc3cccc(Cl)c3F)ccc21` (stereo unspecified) registered a CC50 of 30.7 µM. Further, in data set [2], the selectivity ratio came to 16.8. Moreover, the half-maximal effective concentration (EC50) in data set [3] was determined as 1.83 µM.

In the case of `CC(C)(C)n1cc(C(=O)O)c(=O)c2c(O)c(Cc3cccc(Cl)c3F)ccc21`, the CC50 in data set [1] came to 400 µM. For the same compound, the selectivity ratio in data set [2] is 88.3. In addition, in data set [3], the concentration giving a half-maximal response (EC50) worked out at 4.53 µM.

In data set [1], `O=C(O)c1cn(C2CC2)c2ccc(Cc3cccc(Cl)c3F)c(O)c2c1=O` had a CC50 of 39.1 µM. In data set [2], the selectivity ratio came out at 19.5. Besides, in data set [3], the EC50 was 2.01 µM.

`O=C(O)c1cn(C2CCCC2)c2ccc(Cc3cccc(Cl)c3F)c(O)c2c1=O` came in with a CC50 in data set [1] of 12.4 µM. The selectivity ratio in data set [2] was found to be 3.21. In addition, the concentration for a half-maximal effect (EC50) in data set [3] worked out at 3.87 µM.

In data set [1], `O=C(O)c1cn(C2CCCCC2)c2ccc(Cc3cccc(Cl)c3F)c(O)c2c1=O` registered a CC50 of 17.4 µM. Besides, in data set [2], the selectivity ratio was found to be 6.18. In addition, in data set [3], the EC50 was 2.81 µM.

In turn, `CC(C)[C@@H](CO)n1cc(C(=O)O)c(=O)c2c(O)c(Cc3cccc(Cl)c3F)ccc21` came in with a CC50 in data set [1] of 125 µM. Moreover, the selectivity ratio in data set [2] stood at 962. In data set [3], the EC50 turned out to be 0.13 µM.

Compound `COc1cc2c(cc1Cc1cccc(Cl)c1F)c(=O)c(C(=O)O)cn2[C@H](CO)C(C)C` [ELVITEGRAVIR] returned a cytotoxic concentration (CC50) in data set [1] of 17.2 µM. Besides, the selectivity ratio in data set [2] turned out to be 81900. Also, the half-maximal effective concentration (EC50) in data set [3] turned out to be 0.00021 µM.
